Active and inactive are the calls of the source. The calls are words filed in the database; no cut-off is given here.
Assays:
Dengue virus = experiment: Inhibition of Dengue virus NS2B-NS3 serine protease expressed in Escherichia coli BL 21 (DE3) at 50 uM preincubated for 15 mins before substrate addition measured after 15 mins by fluorimetric analysis
In short: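 Recombinant NS2B hydrophilic cofactor linked through a glycine linker to NS3pro, His-purified on Ni2+ resin. Enzyme preincubated 15 min with inhibitor at 50 μM. Internally quenched substrate added to 50 μM final. Fluorescence read at ex 320/em 405 nm for 15 min, with initial slope per second as activity. Triplicate runs averaged.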

[1] = target: Prothrombin (Homo sapiens) (UniProt P00734); experiment: Inhibition of thrombin at 25 uM preincubated for 15 mins before Boc-Val-Pro-Arg-AMC substrate addition measured after 10 mins by microtiter fluorescence plate reader analysis
[2] = target: Genome polyprotein (West Nile virus) (UniProt P06935); experiment: Inhibition of West Nile virus NS2B-NS3 serine protease at 50 uM preincubated for 15 mins before substrate addition measured after 15 mins by fluorimetric analysis
Genome polyprotein (West Nile virus), sequence (P06935 whole entry): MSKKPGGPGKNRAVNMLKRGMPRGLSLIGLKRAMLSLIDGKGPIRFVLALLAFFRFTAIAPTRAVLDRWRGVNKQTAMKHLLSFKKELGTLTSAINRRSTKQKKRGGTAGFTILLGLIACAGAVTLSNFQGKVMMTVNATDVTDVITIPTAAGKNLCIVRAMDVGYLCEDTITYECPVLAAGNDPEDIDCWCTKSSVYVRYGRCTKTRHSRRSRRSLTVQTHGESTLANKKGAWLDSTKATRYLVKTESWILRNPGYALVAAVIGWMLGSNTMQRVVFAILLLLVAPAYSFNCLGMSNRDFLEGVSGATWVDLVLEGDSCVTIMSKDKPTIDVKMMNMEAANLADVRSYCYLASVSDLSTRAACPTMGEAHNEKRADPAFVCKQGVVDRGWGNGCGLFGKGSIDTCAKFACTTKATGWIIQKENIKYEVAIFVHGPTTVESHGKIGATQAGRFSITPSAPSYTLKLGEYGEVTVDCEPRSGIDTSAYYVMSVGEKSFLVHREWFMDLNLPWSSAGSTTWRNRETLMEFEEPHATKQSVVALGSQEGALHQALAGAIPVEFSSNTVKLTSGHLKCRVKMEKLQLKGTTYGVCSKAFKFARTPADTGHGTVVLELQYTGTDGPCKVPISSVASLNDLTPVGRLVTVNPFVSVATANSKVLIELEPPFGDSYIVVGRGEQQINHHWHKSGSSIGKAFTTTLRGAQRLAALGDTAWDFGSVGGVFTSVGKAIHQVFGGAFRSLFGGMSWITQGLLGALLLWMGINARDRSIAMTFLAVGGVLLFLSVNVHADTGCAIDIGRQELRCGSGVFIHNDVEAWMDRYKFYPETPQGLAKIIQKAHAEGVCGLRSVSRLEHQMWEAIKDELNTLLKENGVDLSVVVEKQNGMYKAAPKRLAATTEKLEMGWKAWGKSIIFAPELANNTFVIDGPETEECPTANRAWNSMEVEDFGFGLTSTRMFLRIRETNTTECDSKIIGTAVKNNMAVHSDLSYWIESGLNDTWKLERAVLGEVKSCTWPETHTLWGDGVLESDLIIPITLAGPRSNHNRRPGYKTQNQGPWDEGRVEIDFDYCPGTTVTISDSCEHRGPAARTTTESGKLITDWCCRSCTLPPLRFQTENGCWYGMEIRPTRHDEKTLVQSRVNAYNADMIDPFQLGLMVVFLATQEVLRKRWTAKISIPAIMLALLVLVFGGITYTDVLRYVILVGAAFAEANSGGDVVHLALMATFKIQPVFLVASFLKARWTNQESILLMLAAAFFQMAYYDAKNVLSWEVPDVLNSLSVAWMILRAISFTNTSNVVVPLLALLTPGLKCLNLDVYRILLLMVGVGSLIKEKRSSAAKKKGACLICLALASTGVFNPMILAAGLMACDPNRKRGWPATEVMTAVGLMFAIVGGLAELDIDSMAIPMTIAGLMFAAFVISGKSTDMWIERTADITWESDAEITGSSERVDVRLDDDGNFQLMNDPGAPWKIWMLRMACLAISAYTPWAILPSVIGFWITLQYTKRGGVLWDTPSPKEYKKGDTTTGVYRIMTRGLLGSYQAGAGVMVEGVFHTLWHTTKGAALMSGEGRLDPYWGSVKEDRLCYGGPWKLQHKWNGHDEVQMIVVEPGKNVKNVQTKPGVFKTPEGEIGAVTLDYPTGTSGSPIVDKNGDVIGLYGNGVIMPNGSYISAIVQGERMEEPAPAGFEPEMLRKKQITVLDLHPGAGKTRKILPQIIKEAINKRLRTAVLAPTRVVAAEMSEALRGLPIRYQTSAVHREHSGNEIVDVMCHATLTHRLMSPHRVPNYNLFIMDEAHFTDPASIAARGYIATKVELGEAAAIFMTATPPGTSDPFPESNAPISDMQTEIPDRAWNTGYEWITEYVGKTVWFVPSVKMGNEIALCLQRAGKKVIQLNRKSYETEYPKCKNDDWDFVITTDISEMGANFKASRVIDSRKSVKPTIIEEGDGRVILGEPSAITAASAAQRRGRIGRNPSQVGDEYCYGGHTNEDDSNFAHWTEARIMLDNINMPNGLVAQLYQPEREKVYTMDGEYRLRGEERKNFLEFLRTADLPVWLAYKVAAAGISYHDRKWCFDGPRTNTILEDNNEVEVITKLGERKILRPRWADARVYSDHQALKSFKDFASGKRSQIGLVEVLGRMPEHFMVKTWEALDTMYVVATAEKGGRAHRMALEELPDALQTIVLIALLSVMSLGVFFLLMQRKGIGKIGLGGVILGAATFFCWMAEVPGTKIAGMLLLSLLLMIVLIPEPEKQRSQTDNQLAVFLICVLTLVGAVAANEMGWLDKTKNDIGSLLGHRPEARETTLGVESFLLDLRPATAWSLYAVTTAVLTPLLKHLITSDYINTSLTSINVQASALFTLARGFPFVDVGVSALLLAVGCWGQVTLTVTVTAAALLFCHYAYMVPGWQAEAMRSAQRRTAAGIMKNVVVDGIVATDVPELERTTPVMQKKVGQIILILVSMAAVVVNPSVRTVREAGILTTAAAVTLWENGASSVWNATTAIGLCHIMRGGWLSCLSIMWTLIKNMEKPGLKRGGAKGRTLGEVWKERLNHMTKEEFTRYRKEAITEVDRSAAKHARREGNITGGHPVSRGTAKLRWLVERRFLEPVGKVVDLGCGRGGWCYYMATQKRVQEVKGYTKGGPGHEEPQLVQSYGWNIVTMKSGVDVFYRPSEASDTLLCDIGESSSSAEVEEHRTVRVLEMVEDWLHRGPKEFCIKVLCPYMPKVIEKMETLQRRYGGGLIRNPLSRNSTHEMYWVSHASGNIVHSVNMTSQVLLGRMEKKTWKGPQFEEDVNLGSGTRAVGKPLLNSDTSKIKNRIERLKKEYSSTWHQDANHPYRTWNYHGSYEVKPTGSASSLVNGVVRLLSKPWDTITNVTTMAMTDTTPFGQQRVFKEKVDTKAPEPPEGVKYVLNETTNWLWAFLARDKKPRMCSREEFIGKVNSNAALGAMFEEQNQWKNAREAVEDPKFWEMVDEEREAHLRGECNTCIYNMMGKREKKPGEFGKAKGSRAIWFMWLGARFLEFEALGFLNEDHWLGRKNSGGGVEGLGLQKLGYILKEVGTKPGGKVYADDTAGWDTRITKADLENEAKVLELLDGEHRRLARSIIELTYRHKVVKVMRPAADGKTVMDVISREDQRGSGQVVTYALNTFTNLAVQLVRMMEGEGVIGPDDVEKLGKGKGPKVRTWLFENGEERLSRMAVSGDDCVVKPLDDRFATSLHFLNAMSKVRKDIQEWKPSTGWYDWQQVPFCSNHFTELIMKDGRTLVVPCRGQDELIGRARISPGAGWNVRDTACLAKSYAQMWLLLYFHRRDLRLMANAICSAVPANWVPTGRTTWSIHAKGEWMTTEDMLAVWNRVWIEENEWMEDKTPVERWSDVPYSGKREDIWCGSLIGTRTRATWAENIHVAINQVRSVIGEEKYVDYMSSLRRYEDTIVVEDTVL
In short: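 WNV NS2B-NS3 protease at 150 nM final, preincubated 15 min with inhibitor at 50 μM. Abz-GLKRGG-3-(NO2)Y internally quenched substrate added to 50 μM final. Continuous fluorescence read for 15 min, with initial slope per second as activity.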

Huh-7 = experiment: Cytotoxicity against human HuH7 cells assessed as reduction of cell viability at up to 100 uM after 48 hrs by luciferase assay; format: cell-based; settings: huh-7, 48 h
In short: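 Huh-7-Fluc cells exposed to compounds up to 100 μM for 48 h at 37 °C, 5% CO2. Cells then lysed and luciferase activity read as a surrogate of viability, alongside visual inspection of cells.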

dengue virus type 2 [3] = experiment: Antiviral activity against Dengue virus 2 infected in human Huh-7 cells assessed as inhibition of viral replication at 1 to 25 uM treated 4 hrs after infection measured after 24 hrs by reporter gene assay; format: functional, organism-based
dengue virus type 2 [4] = experiment: Antiviral activity against Dengue virus 2 infected in human Huh-7 cells assessed as reduction of viral titers at non-cytotoxic concentration after 24 hrs by reporter gene assay relative to control; format: functional
In short: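 Huh-7 cells were infected with wild-type DenV-2 at an MOI of 1 TCID50 per cell. Compounds were added to the supernatants 4 h post-infection, with 1% final DMSO as the diluent control. Infectious titers were determined 24 h post-infection by limiting-dilution assay, with three independent experiments. Cytotoxicity was measured in Huh-7-Fluc cells after 48 h at 37 °C by luciferase read-out and visual inspection.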

SMILES	inhibition (Dengue virus) [%]	further results
O=C(/C=C/c1ccccc1)C(=O)NCCO	26.1	–
O=C(/C=C/c1ccccc1)C(=O)N1CCOCC1	30.8	–
CC(C)(C)NC(=O)C(=O)/C=C/c1ccc([N+](=O)[O-])cc1	12.7	–
CC(C)(C)NC(=O)C(=O)/C=C/c1c[nH]c2ccccc12	39.1	inhibition [1]: 16.9%; Activity (Huh-7): Non-toxic; Activity (dengue virus type 2 [3]): Active; inhibition [2]: 40.6%; fold change (FC) (dengue virus type 2 [4]): 1000
CC(C)(C)NC(=O)C(=O)/C=C/c1ccc(C#N)cc1	13.5	–
CC(C)(C)NC(=O)C(=O)/C=C/c1cccc([N+](=O)[O-])c1	9.6	–
CC(C)(C)NC(=O)C(=O)C1CCCCC1	21.5	–
CC(C)(C)NC(=O)C(=O)/C=C/c1ccc(F)cc1	23.9	–
CC(NC(=O)C(=O)/C=C/c1ccccc1)c1ccccc1 (stereo unspecified)	0	inhibition [1]: 5.1%; inhibition [2]: 12.2%
CCC/C=C/C(=O)C(=O)NC(C)(C)C	4.4	–
COc1ccc(/C=C/C(=O)C(=O)NC(C)(C)C)c(OC)c1OC	27.8	–
CCCCCNC(=O)C(=O)/C=C/c1ccccc1	25.9	–
CC(C)c1ccc(/C=C/C(=O)C(=O)NC(C)(C)C)cc1	25.5	–
CC(C)(C)NC(=O)C(=O)/C=C/c1cccnc1	23.3	–
O=C(/C=C/c1ccccc1)C(=O)NC1CCCCC1	14.5	–
COc1ccc(/C=C/C(=O)C(=O)NC(C)(C)C)cc1	16.7	inhibition [1]: 14.2%; inhibition [2]: 27.3%
CNC(=O)/C=C/c1ccccc1	15.2	–

SMILES	inhibition (Dengue virus) [%]	further results
CN(C)C(=O)C(=O)/C=C/c1ccccc1	29	–
O=C(/C=C/c1ccccc1)C(=O)NC1CC1	31.2	inhibition [1]: 17.1%; inhibition [2]: 20%
CC(C)(C)NC(=O)C(=O)/C=C/c1ccc(N)cc1	40.6	inhibition [1]: 21.1%; inhibition [2]: 39.5%
CC(C)NC(=O)C(=O)/C=C/c1ccccc1	23.8	–
O=C(/C=C/c1ccccc1)C(=O)NCC1CCCO1 (stereo unspecified)	28.9	–
O=C(/C=C/c1ccccc1)C(=O)NCc1ccncc1	29.9	–
CC(C)(C)NC(=O)C(=O)/C=C/c1ccc(Cl)cc1	15.9	inhibition [1]: 6.7%; inhibition [2]: 6.3%
COC(=O)[C@H](CO)NC(=O)C(=O)/C=C/c1ccccc1	35.1	inhibition [1]: 12.6%; inhibition [2]: 27.5%
CC(C)(C)NC(=O)C(=O)/C=C/c1cccs1	27.6	–
CN(C)c1ccc(/C=C/C(=O)C(=O)NC(C)(C)C)cc1	13.8	inhibition [1]: 28.9%; inhibition [2]: 33.9%
O=C(/C=C/c1ccccc1)C(=O)NCc1ccccn1	29.4	–
O=C(/C=C/c1ccccc1)C(=O)NCc1ccccc1	14.6	–
CC(C)(C)NC(=O)C(=O)/C=C/c1ccc(Br)cc1	15.1	–
CC(C)(C)NC(=O)C(=O)/C=C/c1ccncc1	18.4	–
CNC(=O)C(=O)/C=C/c1ccccc1	26.9	–
CC(=O)OCCNC(=O)C(=O)/C=C/c1ccccc1	35.8	inhibition [1]: 16.3%; inhibition [2]: 29.8%
COc1ccc(/C=C/C(=O)C(=O)NC(C)(C)C)cc1OC	36.1	inhibition [1]: 22.5%; Activity (dengue virus type 2 [3]): Active; inhibition [2]: 31%

Continued, in another order:

inhibition (Dengue virus) [%]	SMILES	further results
6.9	CC(C)(C)NC(=O)C(=O)c1ccccc1	–
25.6	C/C(=C\c1ccccc1)C(=O)C(=O)NC(C)(C)C	inhibition [1]: 5.7%; inhibition [2]: 0%
20.4	CC(C)(C)NC(=O)C(=O)Cc1ccccc1	–
7.4	CC(C)(C)NC(=O)C(=O)C1CC1c1ccccc1 (stereo unspecified)	–
19.6	C/C(=C\C(=O)C(=O)NC(C)(C)C)c1ccccc1	–
31.3	Cn1cc(/C=C/C(=O)C(=O)NC(C)(C)C)c2ccccc21	–
8.2	CC(C)(C)NC(=O)C(O)/C=C/c1ccccc1 (stereo unspecified)	–
37.6	CC(C)(C)NC(=O)C(=O)/C=C/c1ccc(O)cc1	inhibition [1]: 17.3%; inhibition [2]: 31.4%
16.8	CC(C)(C)NC(=O)C(=O)/C=C/c1cccc(F)c1	–
32.9	CC(=O)Nc1ccc(/C=C/C(=O)C(=O)NC(C)(C)C)cc1	–
27.7	CC(C)(C)NC(=O)C(=O)/C=C/c1ccccn1	–
17.8	COc1cccc(/C=C/C(=O)C(=O)NC(C)(C)C)c1	–
12.9	CC(C)(C)NC(=O)C(=O)/C=C/c1ccccc1[N+](=O)[O-]	–
23.3	COc1ccccc1/C=C/C(=O)C(=O)NC(C)(C)C	–
12.6	CC(C)(C)NC(=O)C1(/C=C/c2ccccc2)CO1 (stereo unspecified)	inhibition [1]: 12.1%; inhibition [2]: 20.3%
8.9	CC(C)(C)NC(=O)C(=O)/C=C/c1ccc2ccccc2c1	–
0	CC(C)(C)NC(=O)C(=O)CCc1ccccc1	Activity (dengue virus type 2 [3]): inactive
26.3	CC(C)(C)NC(=O)C(=O)/C=C/c1ccccc1	inhibition [1]: 19.6%; inhibition [2]: 20%
29.8	CC(=O)n1cc(/C=C/C(=O)C(=O)NC(C)(C)C)c2ccccc21	–
